{"data": "Assay results pooled from the literature", "target": "Tyrosine-protein kinase ABL2 (ABL2, Homo sapiens, UniProt P42684)", "note": "Protocols differ between the studies behind these lines."}
{"SMILES": "Cc1ccc(Nc2nccc(N(C)c3ccc4c(C)n(C)nc4c3)n2)cc1S(N)(=O)=O", "observed": "enzyme activity", "mode": "inhibitor", "concentration": "0.3 µM", "measurement": "inhibition", "value": "24%"}
{"SMILES": "COc1cc(Cl)c(C(=O)N[C@@H](CN[C@H]2CC[C@@H](N)CC2)Cc2ccc(C#N)cc2)cc1-c1ccc(CN[C@H](C)c2ccc(C)cc2)o1", "observed": "enzyme activity", "mode": "inhibitor", "concentration": "1 µM", "measurement": "remaining activity", "value": "87%"}
{"SMILES": "O=C1Nc2ccc(Cl)cc2C1=Cc1cc(Cl)c(O)c(Cl)c1", "observed": "cell-free assay", "concentration": "0.5 µM", "measurement": "remaining signal", "value": "80.4%"}
{"SMILES": "O=C1NC(c2ccccn2)Sc2ccccc21 (centres unmarked)", "observed": "cell-free assay", "method": "competition with immobilised ligand", "concentration": "1 µM", "measurement": "remaining binding", "value": "85%"}
{"SMILES": "CCN(CC)c1ccc(C2=NNC(=O)CC2C)cc1[N+](=O)[O-] (centres unmarked)", "observed": "enzyme activity", "mode": "inhibitor", "concentration": "10 µM", "measurement": "remaining activity", "value": "89%"}
{"SMILES": "CNC(=O)c1cc2c(Oc3ccc(NC(=O)C4(C(=O)Nc5ccc(F)cc5)CC4)cc3)ccnc2cc1OC", "observed": "enzyme activity", "mode": "inhibitor", "method": "radiometric", "concentration": "1 µM", "measurement": "inhibition", "value": "88%"}
{"SMILES": "CC(C)(O)[C@H]1CC[C@H](Nc2ccc3ncc(-c4cccc(C(F)(F)F)c4)n3n2)CC1", "observed": "enzyme activity", "mode": "inhibitor", "concentration": "1 µM", "measurement": "remaining activity", "value": "76.5%"}
{"SMILES": "Clc1ccc(Nc2nnc(Cc3ccncc3)c3ccccc23)cc1", "observed": "cell-free assay", "concentration": "0.5 µM", "measurement": "remaining signal", "value": "101%"}
{"SMILES": "Cc1ccc(C(=O)Nc2ccc(CN3CCN(C)CC3)c(C(F)(F)F)c2)cc1C#Cc1cnc2cccnn12", "observed": "enzyme activity", "mode": "inhibitor", "concentration": "23.5 nM", "measurement": "remaining activity", "value": "3.2%"}
{"SMILES": "COc1cc2ncnc(Nc3ccc(Oc4ccccc4)c(C)c3C)c2cc1OC", "observed": "enzyme activity", "mode": "inhibitor", "concentration": "1 µM", "measurement": "inhibition", "value": "6%"}
{"SMILES": "C[C@H](c1ccc(F)cc1)N(Cc1cccc(C(=O)O)c1)C(=O)c1cnc2ccccc2c1", "observed": "cell-free assay", "method": "competition with immobilised ligand", "concentration": "1 µM", "measurement": "remaining binding", "value": "82%"}
{"SMILES": "CCCS(=O)(=O)Nc1ccc(F)c(C(=O)c2c[nH]c3ncc(-c4ccc(Cl)cc4)cc23)c1F", "observed": "enzyme activity", "mode": "inhibitor", "concentration": "1 µM", "measurement": "inhibition", "value": "< 20%"}
{"SMILES": "Cn1cc(Cl)c2c(Oc3c(F)cc(Nc4cc(Cl)nc(N)n4)cc3F)ccnc21", "observed": "cell-free assay", "method": "competition with immobilised ligand", "concentration": "0.1 µM", "measurement": "remaining binding", "value": "99%"}
{"SMILES": "C=CC(=O)Nc1cc(Nc2nccc(Nc3cc(Cl)c(F)cc3C(C)(C)O)n2)c(OC)cc1N1CC[C@@H](N(C)C)C1", "observed": "enzyme activity", "mode": "inhibitor", "concentration": "1 µM", "measurement": "inhibition", "value": "18%"}
{"SMILES": "CN(C(=O)c1ccccc1)c1cc(N(C)c2ccc3c(c2)CCc2ccc(C(=O)NCCN4CCOCC4)cc2C3=O)ccc1F", "observed": "cell-free assay", "method": "competition with immobilised ligand", "concentration": "1 µM", "measurement": "remaining binding", "value": "100%"}
{"SMILES": "Cc1sc(C(=O)NC2COC2)cc1-n1cc(NC(=O)Nc2c(F)cccc2Cl)cn1", "observed": "enzyme activity", "mode": "inhibitor", "concentration": "10 µM", "measurement": "remaining activity", "value": "123%"}
{"SMILES": "CNC(=O)c1cc(Oc2ccc(NC(=O)Nc3ccc(Cl)c(C(F)(F)F)c3)cc2)ccn1", "observed": "enzyme activity", "mode": "inhibitor", "concentration": "10 µM", "measurement": "inhibition", "value": "48%"}
{"SMILES": "Cc1nc(N2CC[C@@H](O)C2)ncc1-c1cc(C(F)(F)F)cc2[nH]ncc12", "observed": "binding", "method": "competition with immobilised ligand", "concentration": "1 µM", "measurement": "remaining binding", "value": "60%"}
{"SMILES": "CC/C(=N\\NC(=O)NCc1cccc(O)c1)c1ccc(O)c(C)c1O", "observed": "enzyme activity", "mode": "inhibitor", "concentration": "0.1 µM", "measurement": "inhibition", "value": "-0.2%"}
{"SMILES": "Cc1nccc(COC(=O)N2C[C@@H]3[C@@H](CNC(=O)c4ccc5[nH]nnc5c4)[C@@H]3C2)n1", "observed": "cell-free assay", "method": "competition with immobilised ligand", "concentration": "1 µM", "measurement": "remaining binding", "value": "90%"}
{"SMILES": "CC(C)(C)c1nc(-c2cccc(NS(=O)(=O)c3c(F)cccc3F)c2F)c(-c2ccnc(N)n2)s1", "observed": "enzyme activity", "mode": "inhibitor", "method": "radiometric", "concentration": "1 µM", "measurement": "remaining activity", "value": "77%"}
{"SMILES": "O=C(Nc1ccc(Oc2ccc(F)cc2)cc1)N1CCc2ncccc2[C@H]1c1ccc(F)cc1", "observed": "cell-free assay", "method": "competition with immobilised ligand", "concentration": "1 µM", "measurement": "remaining binding", "value": "88%"}
{"SMILES": "CNc1cccc2cc(C(=O)Nc3ccc(C(=O)O)cc3)c(=O)[nH]c12", "observed": "enzyme activity", "mode": "inhibitor", "concentration": "10 µM", "measurement": "inhibition", "value": "-3.6%"}
